Measured values from publication PMC7744997 (Clinical Infectious Diseases: An Official Publication of …, 2020).
Where two headings read alike, the source gives them in different places.

Experiments:
[1] = assay type: in vivo, human
How it was run: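 Population PK model built in adults and scaled to paediatrics, fitted to sparse heel- or finger-prick capillary samples. Weight-based oral doses were given once daily for 7 days in three age cohorts (≥6–≤24, 3–<6, >1–<3 months). Doses were escalated after data review committee assessment of PK and safety. AUC24h, Cmin and Cmax were estimated at day 1 and day 7, as mean with CV%.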

[2] = Safety/tolerability: adverse events in RSV-infected infants; assay type: in vivo, human
How it was run: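 Adverse events were recorded over 28 days in infants given oral drug or placebo once daily for 7 days. Events were graded with the DMID Pediatric Toxicity Tables (November 2007), and the investigator judged relatedness to study drug. Events causing rehospitalisation were counted as serious. Vital signs, ECGs and physical examination were also done.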

[3] = test system: RSV infection; test: Clinical course of RSV infection; assay type: in vivo, human; settings: JNJ-8678 (combined)
How it was run: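 Infants (>1 to ≤24 months, term-born, hospitalised ≤72 h before randomisation with PCR-confirmed RSV) got oral drug or placebo once daily for 7 days (4:1 randomisation) and were followed 28 days. Outcomes were hospital stay and time to clinical stability: the latest of end of supplemental oxygen, end of supplemental feeding, normal heart rate and normal respiratory rate. Times were shown as Kaplan-Meier curves. Clinician and caregivers completed PRESORS symptom questionnaires electronically.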

[4] = test system: RSV-A and RSV-B strains; settings: panel of laboratory-derived and clinically isolated RSV-A and RSV-B strains, in vitro; cited from earlier work
[5] = test system: RSV; settings: healthy volunteers, 75–500 mg once daily for 7 days; cited from earlier work
[6] = cohort 1a (≥6 to ≤24 mo), 2 mg/kg QD oral, n=4, Day 1
[7] = cohort 1a (≥6 to ≤24 mo), 2 mg/kg QD oral, n=4, Day 7
[8] = cohort 1b (≥6 to ≤24 mo), 6 mg/kg QD oral, n=4, Day 1
[9] = cohort 1b (≥6 to ≤24 mo), 6 mg/kg QD oral, n=4, Day 7
[10] = cohort 1c (≥6 to ≤24 mo), 8 mg/kg QD oral, n=4, Day 1
[11] = cohort 1c (≥6 to ≤24 mo), 8 mg/kg QD oral, n=4, Day 7
[12] = cohort 2a (≥3 to <6 mo), 1.5 mg/kg QD oral, n=4, Day 1
[13] = cohort 2a (≥3 to <6 mo), 1.5 mg/kg QD oral, n=4, Day 7
[14] = cohort 2b (≥3 to <6 mo), 4.5 mg/kg QD oral, n=4, Day 1
[15] = cohort 2b (≥3 to <6 mo), 4.5 mg/kg QD oral, n=4, Day 7
[16] = cohort 2c (≥3 to <6 mo), 6 mg/kg QD oral, n=1, Day 1
[17] = cohort 2c (≥3 to <6 mo), 6 mg/kg QD oral, n=1, Day 7
[18] = cohort 3a (>1 to <3 mo), 1 mg/kg QD oral, n=4, Day 1
[19] = cohort 3a (>1 to <3 mo), 1 mg/kg QD oral, n=4, Day 7
[20] = cohort 3b (>1 to <3 mo), 3 mg/kg QD oral, n=4, Day 1
[21] = cohort 3b (>1 to <3 mo), 3 mg/kg QD oral, n=4, Day 7
[22] = cohort 3c (>1 to <3 mo), 5 mg/kg QD oral, n=4, Day 1
[23] = cohort 3c (>1 to <3 mo), 5 mg/kg QD oral, n=4, Day 7
[24] = cohort 1d (≥6 to ≤24 mo), 9 mg/kg QD oral, n=4, Day 1
[25] = cohort 1d (≥6 to ≤24 mo), 9 mg/kg QD oral, n=4, Day 7

CS(=O)(=O)CCCn1c(Cn2c(=O)n(CC(F)(F)F)c3ccncc32)cc2cc(Cl)ccc21 [JNJ-53718678]
Mean AUC24h (CV%) [1, 6]: 6047.2 (17.5) ng × h/mL
Mean Cmax (CV%) [1, 6]: 546.8 (35.7) ng/mL
Mean Cmin (CV%) [1, 6]: 81.4 (58.8) ng/mL
Mean AUC24h (CV%) [1, 7]: 7738.8 (27.4) ng × h/mL
Mean Cmax (CV%) [1, 7]: 721.3 (31.2) ng/mL
Mean Cmin (CV%) [1, 7]: 114.0 (77.7) ng/mL
Mean Cmax (CV%) [1, 8]: 1960.5 (58.1) ng/mL
Mean Cmin (CV%) [1, 8]: 155.5 (89.3) ng/mL
Mean Cmax (CV%) [1, 9]: 3304.2 (12.3) ng/mL
Mean Cmin (CV%) [1, 9]: 225.7 (66.5) ng/mL
Mean Cmax (CV%) [1, 10]: 3346.9 (13.0) ng/mL
Mean Cmin (CV%) [1, 10]: 244.1 (90.4) ng/mL
Mean Cmax (CV%) [1, 11]: 4298.8 (11.2) ng/mL
Mean Cmin (CV%) [1, 11]: 323.9 (95.7) ng/mL
Target exposures ([1]; cohort 1c, ≥6–≤24 months, 8 mg/kg QD, AUC24h similar to adults): Cmin and Cmax target exposures were not reached
Mean AUC24h (CV%) [1, 12]: 6658.4 (25.6) ng × h/mL
Mean Cmax (CV%) [1, 12]: 727.5 (68.7) ng/mL
Mean Cmin (CV%) [1, 12]: 88.3 (39.2) ng/mL
Mean AUC24h (CV%) [1, 13]: 8620.9 (17.3) ng × h/mL
Mean Cmax (CV%) [1, 13]: 938.0 (53.3) ng/mL
Mean Cmin (CV%) [1, 13]: 124.0 (49.1) ng/mL
Mean Cmax (CV%) [1, 14]: 2533.2 (25.0) ng/mL
Mean Cmin (CV%) [1, 14]: 319.8 (16.9) ng/mL
Mean Cmax (CV%) [1, 15]: 3021.8 (41.2) ng/mL
Mean Cmin (CV%) [1, 15]: 363.0 (18.9) ng/mL
Mean Cmax (CV%) [1, 16]: 2556.8 (…) ng/mL
Mean Cmin (CV%) [1, 16]: 428.6 (…) ng/mL
Mean Cmax (CV%) [1, 17]: 3131.0 (…) ng/mL
Mean Cmin (CV%) [1, 17]: 517.3 (…) ng/mL
Mean AUC24h (CV%) ([1]; cohort 2c (≥3 to <6 mo), 6 mg/kg QD oral, n=1, Day 7, listed as JNJ-8678, 6 mg/kg): 34 980 ng × h/mL
Mean AUC24h (CV%) [1, 18]: 4495.6 (4.8) ng × h/mL
Mean Cmax (CV%) [1, 18]: 374.2 (18.5) ng/mL
Mean Cmin (CV%) [1, 18]: 72.6 (41.1) ng/mL
Mean AUC24h (CV%) [1, 19]: 5827.0 (12.3) ng × h/mL
Mean Cmax (CV%) [1, 19]: 498.0 (13.2) ng/mL
Mean Cmin (CV%) [1, 19]: 100.9 (46.3) ng/mL
Mean Cmax (CV%) [1, 20]: 958.2 (15.2) ng/mL
Mean Cmin (CV%) [1, 20]: 342.9 (14.3) ng/mL
Mean Cmax (CV%) [1, 21]: 1671.2 (14.6) ng/mL
Mean Cmin (CV%) [1, 21]: 650.2 (15.5) ng/mL
Mean Cmax (CV%) [1, 22]: 1866.6 (51.7) ng/mL
Mean Cmin (CV%) [1, 22]: 458.7 (54.9) ng/mL
Mean Cmax (CV%) [1, 23]: 3001.8 (25.1) ng/mL
Mean Cmin (CV%) [1, 23]: 929.0 (62.1) ng/mL
Mean AUC24h (CV%) ([1]; cohort 3c (>1 to <3 mo), 5 mg/kg QD oral, n=4, Day 7, listed as JNJ-8678, 5 mg/kg): 39 627 ng × h/mL
Mean Cmax (CV%) [1, 24]: 2371.8 (70.8) ng/mL
Mean Cmin (CV%) [1, 24]: 333.2 (62.3) ng/mL
Mean Cmax (CV%) [1, 25]: 3389.4 (52.9) ng/mL
Mean Cmin (CV%) [1, 25]: 615.9 (75.2) ng/mL
Mean AUC24h (CV%) ([1]; cohort 1d (≥6 to ≤24 mo), 9 mg/kg QD oral, n=4, Day 7, listed as JNJ-8678, 9 mg/kg): 35 840 ng × h/mL
SAE bronchiolitis ([2]; 1/12, cohort 1b, mid-dose, 6 mg/kg QD): 8%
Any AE ([2]; All cohorts, n=37): 28 (76) no. (%)
Any AE possibly related to placebo/JNJ-53718678 ([2]; All cohorts, n=37): 11 (30) no. (%)
Any AE probably related to placebo/JNJ-53718678 ([2]; All cohorts, n=37): 1 (3) no. (%)
Any worst grade 1 or 2 AE ([2]; All cohorts, n=37): 28 (76) no. (%)
Any worst grade 3 or 4 AE ([2]; All cohorts, n=37): 1 (3) no. (%)
Soft feces (AE) ([2]; All cohorts, n=37): 7 (19) no. (%)
URTI (AE) ([2]; All cohorts, n=37): 8 (22) no. (%)
Vomiting (AE) ([2]; All cohorts, n=37): 8 (22) no. (%)
Serious AE ([2]; All cohorts, n=37, serious due to rehospitalization, not related to study drug): 2 (5) no. (%)
Any AE ([2]; High (cohorts 1d,2c,3c), n=9): 7 (78) no. (%)
Any AE possibly related to placebo/JNJ-53718678 ([2]; High (cohorts 1d,2c,3c), n=9): 2 (22) no. (%)
Any AE probably related to placebo/JNJ-53718678 ([2]; High (cohorts 1d,2c,3c), n=9): 0 no. (%)
Any worst grade 1 or 2 AE ([2]; High (cohorts 1d,2c,3c), n=9): 7 (78) no. (%)
Any worst grade 3 or 4 AE ([2]; High (cohorts 1d,2c,3c), n=9): 0 no. (%)
Serious AE ([2]; High (cohorts 1d,2c,3c), n=9): 0 no. (%)
Soft feces (AE) ([2]; High (cohorts 1d,2c,3c), n=9): 0 no. (%)
URTI (AE) ([2]; High (cohorts 1d,2c,3c), n=9): 3 (33) no. (%)
Vomiting (AE) ([2]; High (cohorts 1d,2c,3c), n=9): 4 (44) no. (%)
Any AE ([2]; Low (cohorts 1a,2a,3a), n=12): 9 (75) no. (%)
Any AE possibly related to placebo/JNJ-53718678 ([2]; Low (cohorts 1a,2a,3a), n=12): 3 (25) no. (%)
Any AE probably related to placebo/JNJ-53718678 ([2]; Low (cohorts 1a,2a,3a), n=12): 0 no. (%)
Any worst grade 1 or 2 AE ([2]; Low (cohorts 1a,2a,3a), n=12): 9 (75) no. (%)
Any worst grade 3 or 4 AE ([2]; Low (cohorts 1a,2a,3a), n=12): 0 no. (%)
Soft feces (AE) ([2]; Low (cohorts 1a,2a,3a), n=12): 2 (17) no. (%)
URTI (AE) ([2]; Low (cohorts 1a,2a,3a), n=12): 1 (8) no. (%)
Vomiting (AE) ([2]; Low (cohorts 1a,2a,3a), n=12): 0 no. (%)
Any AE ([2]; Mid (cohorts 1b,2b,3b), n=12): 10 (83) no. (%)
Any AE possibly related to placebo/JNJ-53718678 ([2]; Mid (cohorts 1b,2b,3b), n=12): 4 (33) no. (%)
Any AE probably related to placebo/JNJ-53718678 ([2]; Mid (cohorts 1b,2b,3b), n=12): 1 (8) no. (%)
Any worst grade 1 or 2 AE ([2]; Mid (cohorts 1b,2b,3b), n=12): 10 (83) no. (%)
Any worst grade 3 or 4 AE ([2]; Mid (cohorts 1b,2b,3b), n=12): 1 (8) no. (%)
Soft feces (AE) ([2]; Mid (cohorts 1b,2b,3b), n=12): 3 (25) no. (%)
URTI (AE) ([2]; Mid (cohorts 1b,2b,3b), n=12): 4 (33) no. (%)
Vomiting (AE) ([2]; Mid (cohorts 1b,2b,3b), n=12): 3 (25) no. (%)
Any AE ([2]; Mid-high (cohort 1c), n=4): 2 (50) no. (%)
Any AE possibly related to placebo/JNJ-53718678 ([2]; Mid-high (cohort 1c), n=4): 2 (50) no. (%)
Any AE probably related to placebo/JNJ-53718678 ([2]; Mid-high (cohort 1c), n=4): 0 no. (%)
Any worst grade 1 or 2 AE ([2]; Mid-high (cohort 1c), n=4): 2 (50) no. (%)
Any worst grade 3 or 4 AE ([2]; Mid-high (cohort 1c), n=4): 0 no. (%)
Serious AE ([2]; Mid-high (cohort 1c), n=4): 0 no. (%)
Soft feces (AE) ([2]; Mid-high (cohort 1c), n=4): 2 (50) no. (%)
URTI (AE) ([2]; Mid-high (cohort 1c), n=4): 0 no. (%)
Vomiting (AE) ([2]; Mid-high (cohort 1c), n=4): 1 (25) no. (%)
Patients with AEs considered at least possibly related to JNJ-8678 ([2]; all JNJ-8678, 11/37): 30%
Grade 3 AEs (bronchiolitis, reported as serious AE), number ([2]; all JNJ-8678, n=37): 1
Tolerability in RSV-infected infants ([2]; oral, once daily for 7 days): well tolerated
Deaths, grade 4 AEs, AEs leading to discontinuation ([2]; whole study): No deaths, grade 4 AEs, or AEs leading to study discontinuation or permanent discontinuation of study drug were reported
Median time to clinical stability following the start of study treatment ([3]; placebo 56.7 hours): 47.4 h
Median length of hospital stay ([3]; placebo 77.5 hours): 77.7 h
Time after which all patients were clinically stable ([3]; placebo 121.1 hours): 123.5 h
Maximum length of hospital stay observed ([3]; placebo 144.5 hours): 150.4 h
50% effective concentration [4]: 0.09 to 9.50 ng/mL
Effect on viral load and clinical disease severity [5]: substantially reduced both viral load and clinical disease severity
